Assay results gathered from unrelated publications.
Target: Atypical kinase COQ8B, mitochondrial (COQ8B, Homo sapiens, UniProt Q96D53)
Residues used in one study (Q96D53 1-544): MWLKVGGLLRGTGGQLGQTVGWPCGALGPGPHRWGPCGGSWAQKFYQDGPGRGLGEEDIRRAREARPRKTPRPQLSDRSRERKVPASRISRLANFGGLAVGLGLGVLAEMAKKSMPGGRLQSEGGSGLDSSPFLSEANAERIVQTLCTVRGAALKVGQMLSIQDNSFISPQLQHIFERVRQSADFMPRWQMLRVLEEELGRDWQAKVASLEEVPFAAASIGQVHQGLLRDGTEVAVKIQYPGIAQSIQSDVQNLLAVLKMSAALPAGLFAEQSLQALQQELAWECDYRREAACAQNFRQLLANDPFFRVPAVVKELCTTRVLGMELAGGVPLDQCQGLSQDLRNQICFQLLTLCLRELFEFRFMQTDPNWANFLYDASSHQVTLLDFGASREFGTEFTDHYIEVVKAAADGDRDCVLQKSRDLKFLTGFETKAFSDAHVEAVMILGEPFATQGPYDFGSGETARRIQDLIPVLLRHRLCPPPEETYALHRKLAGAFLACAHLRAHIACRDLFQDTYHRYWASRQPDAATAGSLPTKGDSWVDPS

Cc1cnc(Nc2ccc(C(=O)N3CCC(N4CCCC4)CC3)cc2)nc1-c1cc2ccccc2s1 — remaining binding (binding, competition with immobilised ligand; 1 µM): 34%
COCCOc1nc(-c2ccc(Cl)nc2)nc2c1CN(C(=O)c1ncn3ccccc13)CC2 — remaining binding (cell-free assay, competition with immobilised ligand; 0.1 µM): 100%
O=C(Nc1c[nH]nc1C(=O)NC1CCNCC1)c1cc(F)cc(F)c1 — remaining binding (binding, competition with immobilised ligand; 1 µM): 100%
COc1cnc(Nc2cccc(S(N)(=O)=O)c2)nc1N1CCN(c2ccccc2)CC1 — remaining binding (binding, competition with immobilised ligand; 1 µM): 85%
C[C@@H](c1ccc(-n2cnc3c(N)ncnc32)cc1)N1CCc2nn(C)c(Cc3ccccc3)c2C1=O — remaining binding (binding, competition with immobilised ligand; 0.1 µM): 80%
COc1ncc2cc3ccccc3nc2c1C#N — remaining binding (cell-free assay, competition with immobilised ligand; 5 µM): 100%
FC(F)(F)Oc1cccc(-c2cnc3ccc(-c4ccncc4)nn23)c1 — remaining binding (cell-free assay, competition with immobilised ligand; 5 µM): 85%
C[C@@H]1CN(c2cc(-c3nn(C)c4ccc(OC5(C)CC5)cc34)ncn2)C[C@H](C)O1 — remaining binding (cell-free assay, competition with immobilised ligand; 1 µM): 100%
F[C@@H]1CCN(c2nccc(-c3cnn4ncccc34)n2)C1 — remaining binding (binding; 1 µM): 79%
C=CC(=O)N1CCC(C(=O)NCC(=O)N2CCN(c3nc(-c4cnc(N)nc4C(F)F)nc(N4CCOCC4)n3)CC2)CC1 — remaining binding (binding, competition with immobilised ligand; 1 µM): 100%
CN(C)c1nccc(-c2cnc3ncccn23)n1 — remaining binding (binding; 1 µM): 75%
C[C@@H]1CN(c2cc(-c3n[nH]c4ccc(OC5(C)CC5)cc34)ncn2)C[C@H](C)O1 — remaining binding (cell-free assay, competition with immobilised ligand; 0.1 µM): 72%
C[C@H]1CCN(c2nccc(-c3cnn4ncccc34)n2)C1 — remaining binding (binding; 1 µM): 92%
CNC(=O)[C@@H]1CC[C@@H](n2c(-c3ccc4cnccc4c3)nc3ccc(C(=O)NCc4cccc(C(N)=O)c4)cc32)C1 — remaining binding (binding, competition with immobilised ligand; 1 µM): 99%
CN(C)c1ncc(F)c(-c2cnn3ncccc23)n1 — remaining binding (binding; 1 µM): 73%
CS(=O)(=O)c1cc(C2(NC(=O)c3cncc4c3cnn4-c3ccc(F)cc3)CC2)ccn1 — remaining binding (cell-free assay, competition with immobilised ligand; 1 µM): 100%
O=C(NCCCN1CCOCC1)c1ccc(Nc2ncc(Cl)c(-c3ccc(Cl)s3)n2)cc1 — remaining binding (binding, competition with immobilised ligand; 1 µM): 34%
CNC(=O)Nc1ccc2c(c1)[C@@]1(CC2)OC(=O)N(CC(=O)N(Cc2ccc(F)cc2)[C@@H](C)C(F)(F)F)C1=O — remaining binding (cell-free assay, competition with immobilised ligand; 1 µM): 95%
N[C@H]1CCN(c2nccc(-c3cnn4ncccc34)n2)C1 — remaining binding (binding; 1 µM): 74%
CCS(=O)(=O)c1cc2cc(C[C@@](O)(CC(C)(C)c3ccc(F)cc3C(N)=O)C(F)(F)F)[nH]c2cn1 — remaining binding (cell-free assay, competition with immobilised ligand; 1 µM): 100%
CN(C)c1nccc(-c2cnn3ncccc23)n1 — remaining binding (binding; 1 µM): 100%
O=C(c1ccc(Nc2ncc(Cl)c(-c3ccc(Cl)s3)n2)cc1)N1CCC(N2CCCC2)CC1 — remaining binding (binding, competition with immobilised ligand; 1 µM): 21%
